Converted amounts (≈) assume the structure as drawn. The source made the active and inactive calls. The calls are words filed in the database; no cut-off is given here.
Tests used:
Escherichia coli [1] = assay: Antimicrobial activity against Escherichia coli at 500 ug/disc after 24 hrs by disc diffusion method; assay type: functional; settings: read-out: DIZ
Escherichia coli [2] = assay: Antimicrobial activity against Escherichia coli at 1000 ug/disc after 24 hrs by disc diffusion method; assay type: functional; settings: read-out: DIZ
Bacillus subtilis [3] = assay: Antimicrobial activity against Bacillus subtilis at 500 ug/disc after 24 hrs by disc diffusion method; assay type: functional; settings: read-out: DIZ
Bacillus subtilis [4] = assay: Antimicrobial activity against Bacillus subtilis at 1000 ug/disc after 24 hrs by disc diffusion method; assay type: functional; settings: read-out: DIZ
[5] = system: Staphylococcus epidermidis; assay: Antimicrobial activity against Staphylococcus epidermidis at 500 ug/disc after 24 hrs by disc diffusion method; assay type: functional; settings: read-out: DIZ
[6] = system: Staphylococcus epidermidis; assay: Antimicrobial activity against Staphylococcus epidermidis at 1000 ug/disc after 24 hrs by disc diffusion method; assay type: functional; settings: read-out: DIZ
Klebsiella pneumoniae [7] = assay: Antimicrobial activity against Klebsiella pneumoniae at 500 ug/disc after 24 hrs by disc diffusion method; assay type: functional; settings: read-out: DIZ
Klebsiella pneumoniae [8] = assay: Antimicrobial activity against Klebsiella pneumoniae at 1000 ug/disc after 24 hrs by disc diffusion method; assay type: functional; settings: read-out: DIZ
Listeria monocytogenes [9] = assay: Antimicrobial activity against Listeria monocytogenes at 500 ug/disc after 24 hrs by disc diffusion method; assay type: functional; settings: for zone of inhibition at 500 µg/disc: read-out: DIZ
Listeria monocytogenes [10] = assay: Antimicrobial activity against Listeria monocytogenes at 1000 ug/disc after 24 hrs by disc diffusion method; assay type: functional; settings: for zone of inhibition at 1000 µg/disc: read-out: DIZ
Salmonella typhimurium [11] = assay: Antimicrobial activity against Salmonella Typhimurium at 500 ug/disc after 24 hrs by disc diffusion method; assay type: functional, Salmonella enterica subsp. enterica serovar Typhimurium; settings: Salmonella enterica, read-out: DIZ
Salmonella typhimurium [12] = assay: Antimicrobial activity against Salmonella Typhimurium at 1000 ug/disc after 24 hrs by disc diffusion method; assay type: functional, Salmonella enterica subsp. enterica serovar Typhimurium; settings: Salmonella enterica, read-out: DIZ
Staphylococcus aureus [13] = assay: Antimicrobial activity against Staphylococcus aureus at 500 ug/disc after 24 hrs by disc diffusion method; assay type: functional; settings: for zone of inhibition at 500 µg/disc: read-out: DIZ
Outline: (§1)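 Disc diffusion on 2.4% Mueller-Hinton agar inoculated with the strain. Paper discs 6 mm across were loaded with test compound and placed on the agar. Plates were incubated at 37 °C for 24 h. Read-out was the diameter of the inhibition zone in mm.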

Staphylococcus aureus [14] = assay: Antimicrobial activity against Staphylococcus aureus at 1000 ug/disc after 24 hrs by disc diffusion method; assay type: functional; settings: for zone of inhibition at 1000 µg/disc: read-out: DIZ
Staphylococcus aureus [15] = assay: Antimicrobial activity against methicillin-resistant Staphylococcus aureus strain 1 TB3G at 500 ug/disc after 24 hrs by disc diffusion method; assay type: functional; settings: for zone of inhibition at 500 µg/disc: read-out: DIZ; outline: as §1
Staphylococcus aureus [16] = assay: Antimicrobial activity against methicillin-resistant Staphylococcus aureus strain 1 TB3G at 1000 ug/disc after 24 hrs by disc diffusion method; assay type: functional; settings: for zone of inhibition at 1000 µg/disc: read-out: DIZ; outline: as §1
Staphylococcus aureus [17] = assay: Antimicrobial activity against methicillin-resistant Staphylococcus aureus strain 2 TB4G at 500 ug/disc after 24 hrs by disc diffusion method; assay type: functional; settings: for zone of inhibition at 500 µg/disc: read-out: DIZ; outline: as §1
Staphylococcus aureus [18] = assay: Antimicrobial activity against methicillin-resistant Staphylococcus aureus strain 2 TB4G at 1000 ug/disc after 24 hrs by disc diffusion method; assay type: functional; settings: for zone of inhibition at 1000 µg/disc: read-out: DIZ; outline: as §1
Staphylococcus aureus [19] = assay: Antimicrobial activity against methicillin-resistant Staphylococcus aureus strain 4 TB5G at 500 ug/disc after 24 hrs by disc diffusion method; assay type: functional; settings: for zone of inhibition at 500 µg/disc: read-out: DIZ; outline: as §1
Staphylococcus aureus [20] = assay: Antimicrobial activity against methicillin-resistant Staphylococcus aureus strain 4 TB5G at 1000 ug/disc after 24 hrs by disc diffusion method; assay type: functional; settings: for zone of inhibition at 1000 µg/disc: read-out: DIZ; outline: as §1
Escherichia coli [21] = assay: Antimicrobial activity against Escherichia coli after 24 hrs by microdilution method; assay type: functional
Outline: (§2)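 Growth was judged by turbidity, and the MIC was taken as the minimum concentration giving the lowest growth. Amikacin served as reference.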

Bacillus subtilis [22] = assay: Antimicrobial activity against Bacillus subtilis after 24 hrs by microdilution method; assay type: functional; outline: as §2
[23] = system: Staphylococcus epidermidis; assay: Antimicrobial activity against Staphylococcus epidermidis after 24 hrs by microdilution method; assay type: functional; outline: as §2
Klebsiella pneumoniae [24] = assay: Antimicrobial activity against Klebsiella pneumoniae after 24 hrs by microdilution method; assay type: functional; outline: as §2
Listeria monocytogenes [25] = assay: Antimicrobial activity against Listeria monocytogenes after 24 hrs by microdilution method; assay type: functional; outline: as §2
Salmonella typhimurium [26] = assay: Antimicrobial activity against Salmonella Typhimurium after 24 hrs by microdilution method; assay type: functional, Salmonella enterica subsp. enterica serovar Typhimurium; settings: Salmonella enterica; outline: as §2
Staphylococcus aureus [27] = assay: Antimicrobial activity against Staphylococcus aureus after 24 hrs by microdilution method; assay type: functional; outline: as §2
Staphylococcus aureus [28] = assay: Antimicrobial activity against methicillin-resistant Staphylococcus aureus strain 1 TB3G after 24 hrs by microdilution method; assay type: functional
Outline: (§3)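 Growth was judged by turbidity. The MIC was taken as the lowest concentration giving the lowest growth.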

Staphylococcus aureus [29] = assay: Antimicrobial activity against methicillin-resistant Staphylococcus aureus strain 2 TB4G after 24 hrs by microdilution method; assay type: functional; outline: as §3
Staphylococcus aureus [30] = assay: Antimicrobial activity against methicillin-resistant Staphylococcus aureus strain 4 TB5G after 24 hrs by microdilution method; assay type: functional; outline: as §3
A549 [31] = assay: Cytotoxicity against human A549 cells assessed as cell death at 1 ug after 48 hrs by MTT assay; assay type: functional
Outline: (§4)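 A549 cells were grown in DMEM with 2 mmol L-glutamine, 10% FBS, penicillin (50 IU/mL) and streptomycin, at 37 °C and 5% CO2. 1×10^4 cells/well were plated and treated 24 h later with compound diluted in medium for 48 h. Controls were DMSO-matched and untreated wells. MTT 0.4 mg/mL in PBS was added for 4 h in the dark, then DMSO for 4 h. A540 was read and reported as % live cells relative to untreated.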

A549 [32] = assay: Cytotoxicity against human A549 cells assessed as cell death at 2 ug after 48 hrs by MTT assay; assay type: functional; outline: as §4
A549 [33] = assay: Cytotoxicity against human A549 cells assessed as cell death at 5 ug after 48 hrs by MTT assay; assay type: functional; outline: as §4
A549 [34] = assay: Cytotoxicity against human A549 cells assessed as cell death at 10 ug after 48 hrs by MTT assay; assay type: functional; outline: as §4
A549 [35] = assay: Cytotoxicity against human A549 cells assessed as cell death at 25 ug after 48 hrs by MTT assay; assay type: functional; outline: as §4
A549 [36] = assay: Cytotoxicity against human A549 cells after 48 hrs by MTT assay; assay type: functional, cell-based; settings: A549, 48 h
Outline: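 A549 cells were kept in DMEM with 2 mM L-glutamine, 10% FBS, penicillin 50 IU/mL and streptomycin at 37 °C under 5% CO2. 1×10^4 cells per well were treated 24 h after seeding with compounds diluted in medium for 48 h. MTT (0.4 mg/mL in PBS) was added for 4 h in the dark, formazan was dissolved in DMSO for 4 h and absorbance read at 540 nm. Viability was expressed as % of untreated cells, and IC50 was derived.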

Row | Structure (SMILES) | zone of inhibition at 500 µg/disc (Escherichia coli [1]) | zone of inhibition at 1000 µg/disc (Escherichia coli [2]) | zone of inhibition at 500 µg/disc (Bacillus subtilis [3]) | zone of inhibition at 1000 µg/disc (Bacillus subtilis [4]) | zone of inhibition at 500 µg/disc [5] | zone of inhibition at 1000 µg/disc [6] | zone of inhibition at 500 µg/disc (Klebsiella pneumoniae [7]) | zone of inhibition at 1000 µg/disc (Klebsiella pneumoniae [8]) | zone of inhibition at 500 µg/disc (Listeria monocytogenes [9]) | zone of inhibition at 1000 µg/disc (Listeria monocytogenes [10]) | zone of inhibition at 500 µg/disc (Salmonella typhimurium [11]) | zone of inhibition at 1000 µg/disc (Salmonella typhimurium [12]) | zone of inhibition at 500 µg/disc (Staphylococcus aureus [13]) | zone of inhibition at 1000 µg/disc (Staphylococcus aureus [14]) | Activity (A549 [31]) | Activity (A549 [32]) | Activity (A549 [33]) | Activity (A549 [34]) | Activity (A549 [35]) | IC50 (A549 [36]) | further results
1 | CC(C)CC(=O)O[C@H](c1ccccc1)c1cc(O)c(C(=O)O)c(=O)[nH]1 | 10 mm | 18 mm | 8 mm | 15 mm | 12 mm | 20 mm | 9 mm | 20 mm | 7 mm | 15 mm | 9 mm | 20 mm | 11 mm | 18 mm | 10.46% | 30.76% | 44.92% | 77.84% | 78.76% | 8 µM | zone of inhibition at 500 µg/disc (Staphylococcus aureus [15]): 7 mm; zone of inhibition at 1000 µg/disc (Staphylococcus aureus [16]): 13 mm; zone of inhibition at 500 µg/disc (Staphylococcus aureus [17]): 6 mm; zone of inhibition at 1000 µg/disc (Staphylococcus aureus [18]): 10 mm; zone of inhibition at 500 µg/disc (Staphylococcus aureus [19]): 5 mm; zone of inhibition at 1000 µg/disc (Staphylococcus aureus [20]): 11 mm; MIC (Escherichia coli [21]): 50 µg/mL (≈ 145 µM); MIC (Bacillus subtilis [22]): 100 µg/mL (≈ 290 µM); MIC [23]: 25 µg/mL (≈ 72.4 µM); MIC (Klebsiella pneumoniae [24]): > 100 µg/mL; MIC (Listeria monocytogenes [25]): 100 µg/mL (≈ 290 µM); MIC (Salmonella typhimurium [26]): > 100 µg/mL; MIC (Staphylococcus aureus [27]): > 100 µg/mL; MIC (Staphylococcus aureus [28]): > 100 µg/mL; MIC (Staphylococcus aureus [29]): > 100 µg/mL; MIC (Staphylococcus aureus [30]): > 100 µg/mL
2 | CC(C)CC(=O)O[C@@H](c1ccccc1)c1cc(O)c(C(=O)O)c(=O)[nH]1 | 9 mm | 18 mm | 5 mm | 12 mm | 11 mm | 18 mm | 13 mm | 20 mm | 10 mm | 18 mm | 11 mm | 19 mm | 7 mm | 16 mm | 9.53% | 25.23% | 47.69% | 77.23% | 82.46% | 9 µM | zone of inhibition at 500 µg/disc (Staphylococcus aureus [15]): 5 mm; zone of inhibition at 1000 µg/disc (Staphylococcus aureus [16]): 10 mm; zone of inhibition at 500 µg/disc (Staphylococcus aureus [17]): 7 mm; zone of inhibition at 1000 µg/disc (Staphylococcus aureus [18]): 12 mm; zone of inhibition at 500 µg/disc (Staphylococcus aureus [19]): 6 mm; zone of inhibition at 1000 µg/disc (Staphylococcus aureus [20]): 10 mm; MIC (Escherichia coli [21]): 25 µg/mL (≈ 72.4 µM); MIC (Bacillus subtilis [22]): 50 µg/mL (≈ 145 µM); MIC [23]: 100 µg/mL (≈ 290 µM); MIC (Klebsiella pneumoniae [24]): 100 µg/mL (≈ 290 µM); MIC (Listeria monocytogenes [25]): > 100 µg/mL; MIC (Salmonella typhimurium [26]): > 100 µg/mL; MIC (Staphylococcus aureus [27]): > 100 µg/mL; MIC (Staphylococcus aureus [28]): > 100 µg/mL; MIC (Staphylococcus aureus [29]): > 100 µg/mL; MIC (Staphylococcus aureus [30]): > 100 µg/mL
3 | CC(C)CC(=O)O[C@H](c1ccccc1)c1cc(O)cc(=O)[nH]1 | 13 mm | 20 mm | 10 mm | 19 mm | 8 mm | 17 mm | 14 mm | 24 mm | – | – | 12 mm | 20 mm | – | – | 3.13% | 18.59% | 48.82% | 50.39% | 75.78% | 10 µM | diameter of the inhibition zone (DIZ) (Listeria monocytogenes [9]): inactive; diameter of the inhibition zone (DIZ) (Listeria monocytogenes [10]): inactive; diameter of the inhibition zone (DIZ) (Staphylococcus aureus [13]): inactive; diameter of the inhibition zone (DIZ) (Staphylococcus aureus [14]): inactive; diameter of the inhibition zone (DIZ) (Staphylococcus aureus [15]): inactive; diameter of the inhibition zone (DIZ) (Staphylococcus aureus [16]): inactive; diameter of the inhibition zone (DIZ) (Staphylococcus aureus [17]): inactive; diameter of the inhibition zone (DIZ) (Staphylococcus aureus [18]): inactive; diameter of the inhibition zone (DIZ) (Staphylococcus aureus [19]): inactive; diameter of the inhibition zone (DIZ) (Staphylococcus aureus [20]): inactive

From ChEMBL document CHEMBL1770123, “SPF32629A and SPF32629B: enantioselective synthesis, determination of absolute configuration, cytotoxicity and antibacterial evaluation” (Eur J Med Chem, 2011)
